{"source": "PubChem BioAssay AID504788", "about": "(Broad Institute, 2011)", "note": "Inconclusive results are not listed. Activity calls are given as the source filed them.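 Rule for the calls: active = compound lowers the viability signal with a fitted half-maximal concentration within ten times the top dose, every run; inconclusive = runs disagree, poor fit, or flat partial inhibition; inactive = the rest.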"}
{"tested_on": "not listed separately", "assay": "growth inhibition of breast cancer stem-like cells, dose response, cell-based, HMLE_shECad, CellTiter-Glo luminescence, dry powder, set 7 (AID 504788)", "conditions": "HMLE_shECad viability, CellTiter-Glo luminescence, 72 h; at 19.5 µM (top of the series)", "outline": "(§1)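 Assay system: HMLE_shECad breast CSC surrogate cells; Quantity: 2000 cells/well; Buffer or medium: serum-free CSC medium; Doses: 100 nL compound pinned into each well; Schedule: ≥4 h settling, then 70–74 h compound exposure, 37 °C; Signal: CellTiter-Glo luminescence, reagent diluted 1:3 in PBS, 12 min.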"}
{"smiles": "O=C(c1ccc(COc2ccccc2)o1)n1ccc(-c2ccc[nH]2)n1", "activity change, negative = inhibition": "7.35% (inactive)"}
{"smiles": "CCc1ccc(/C=C/C(=O)NC2=NCCS2)cn1", "activity change, negative = inhibition": "1.08% (inactive)"}
{"smiles": "Cc1csc(NC(=O)c2ccc(COc3cccnc3)o2)n1", "activity change, negative = inhibition": "-5.96% (inactive)"}
{"smiles": "O=C(COc1ccc(Cl)cc1Cl)NC1=NCCS1", "activity change, negative = inhibition": "-3.83% (inactive)"}
{"smiles": "N#Cc1cccc(/C=C/C(=O)NC2=NCCS2)c1", "activity change, negative = inhibition": "0.158% (inactive)"}
{"smiles": "CN(C)C(=N)N=C(N)N", "activity change, negative = inhibition": "6.34% (inactive)"}
{"smiles": "c1c[nH]c(-c2ccn[nH]2)c1", "activity change, negative = inhibition": "5% (inactive)"}
{"smiles": "N#Cc1ccccc1/C=C/C(=O)NC1=NCCS1", "activity change, negative = inhibition": "-13.1% (inactive)"}
{"smiles": "O=C(COc1ccc(Cl)cc1Cl)n1ccc(-c2ccc[nH]2)n1", "activity change, negative = inhibition": "7.33% (inactive)"}
{"smiles": "Cc1cccc(/C=C/C(=O)NC2=NCCS2)c1", "activity change, negative = inhibition": "6.76% (inactive)"}
{"smiles": "COc1cc(OC(C)C)ccc1/C=C/C(=O)NC1=NCCS1", "activity change, negative = inhibition": "-1.34% (inactive)"}
{"smiles": "O=C(c1ccc(COc2ccccc2)o1)N1CC(F)(F)C1", "activity change, negative = inhibition": "1.55% (inactive)"}
{"smiles": "CC(C)c1ccc(C#CC(=O)NC2=NCCS2)cc1", "activity change, negative = inhibition": "-4.05% (inactive)"}
{"smiles": "O=C(O)COc1ccc(Cl)cc1Cl", "activity change, negative = inhibition": "-2.16% (inactive)"}
{"smiles": "CC(C)c1ccc(/C=C/C(=O)N2CC(F)(F)C2)cc1", "activity change, negative = inhibition": "-4.76% (inactive)"}
{"smiles": "O=C(COc1ccc(Cl)cc1Cl)N/N=C/c1ccccc1", "activity change, negative = inhibition": "3.46% (inactive)"}
{"tested_on": "HMLE_shECad viability, CellTiter-Glo luminescence, 72 h", "assay": "growth inhibition of breast cancer stem-like cells, dose response, cell-based, HMLE_shECad, CellTiter-Glo luminescence, dry powder, set 7 (AID 504788)", "conditions": "not given", "outline": "as §1", "units": {"AC50": "µM"}}
{"smiles": "CC(C)c1ccc(/C=C/C(=O)n2ccc(-c3ccc[nH]3)n2)cc1", "AC50": 15.6}
{"smiles": "O=C(/C=C/c1ccc(-c2ccccc2)nc1)NC1=NCCS1", "AC50": 29}
{"smiles": "O=C(COc1c(Cl)cc(Cl)cc1Cl)N/N=C/c1ccc[nH]1", "AC50": 1.7}
{"smiles": "COc1cc(C(C)C)ccc1/C=C/C(=O)NC1=NCCS1", "AC50": 30.6}
{"smiles": "Cc1csc(NC(=O)c2ccc(COc3ccncc3)o2)n1", "AC50": 20}
{"smiles": "Cc1csc(NC(=O)COc2ccc(Cl)cc2Cl)n1", "AC50": 28.9}
{"smiles": "Cc1cccc(NCc2cccc(C(=O)Nc3nc(C)cs3)c2)n1", "AC50": 21.1}
{"smiles": "Cc1csc(NC(=O)c2ccc(COc3ncccc3F)o2)n1", "AC50": 22.7}
{"smiles": "COc1cc([C@@H]2c3cc4c(cc3[C@@H](OC3OC5COC(C)OC5C(O)C3O)[C@H]3COC(=O)[C@H]23)OCO4)cc(OC)c1O", "note": "(stereo not given in full)", "AC50": 2.95}
{"smiles": "Cc1csc(NC(=O)c2cccc(COc3ccccc3F)c2)n1", "AC50": 1.93}
{"smiles": "Cc1cccc(NCc2ccc(C(=O)Nc3nc(C)cs3)o2)n1", "AC50": 18}
{"smiles": "Cc1csc(NC(=O)c2ccc(COc3cccc(OC(F)(F)F)c3)o2)n1", "AC50": 0.895}
{"smiles": "Cc1cccc(OCc2cccc(C(=O)Nc3nc(C)cs3)c2)c1", "AC50": 2.74}
{"smiles": "COc1cccc2c1C(=O)c1c(O)c3c(c(O)c1C2=O)C[C@@](O)(C(=O)CO)C[C@@H]3OC1C[C@H](N)[C@H](O)[C@H](C)O1", "note": "(stereo not given in full)", "AC50": 0.053}
{"smiles": "Cc1cccc(OCc2ccc(C(=O)Nc3nc(C)cs3)o2)n1", "AC50": 18.7}
{"smiles": "Cc1ccnc(NCc2cccc(C(=O)Nc3nc(C)cs3)c2)c1", "AC50": 17.7}
{"smiles": "Cc1csc(NC(=O)c2cccc(COc3cccc(F)c3)c2)n1", "AC50": 0.705}
{"smiles": "Cc1csc(NC(=O)c2cccc(COc3cccc(Cl)c3)c2)n1", "AC50": 1.11}
{"smiles": "Cc1csc(NC(=O)c2cccc(CNc3ncccc3F)c2)n1", "AC50": 22.9}
